# Measurements reported in the RNAGym collection of RNA variant scans (doi:10.1126/science.aae0568).
# Variants at the floor of the assay were thinned out.
# B1: tRNA (parent)
# chain: GUUCCGUUGGCGUAAUGGUAACGCGUCUCCCUCCUAAGGAGAAGACUGCGGGUUCGAGUCCCGUACGGAACG
# Variants of: B1
# Experiment: yeast fitness relative to wild type (ratio to wild type); higher = fitter; tRNA-Arg(CCU), competitive growth, 37 C, YPD
# Outline: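 Changes in genotype frequencies gave Darwinian fitness relative to wild type. Frequencies were read by 100-nucleotide paired-end sequencing of gene amplicons before and after pooled Saccharomyces cerevisiae strains, carrying tRNA-Arg(CCU) gene variants at the native locus, were competed in YPD at 37°C for 24 hours in six replicates. A genotype was kept only with ≥ 100 starting reads, and estimates < 0.5 were set to 0.5.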
row,Variant,yeast fitness
1,A43G U59G,0.842
2,A43G U59C,0.863
3,A43G C49U C60A C62A,≤ 0.5
4,G44C C66U,0.692
5,A43C A65U,0.753
6,A43C A65G,0.95
7,A43G G51C,0.56
8,A43G G58A A65C C66U,≤ 0.5
9,A42U C46U A69C,0.9
10,A43U C60U G67C,0.636
11,A42G G68C A69G,0.563
12,A43U U47G U53G A69U,≤ 0.5
13,A43U C60G A70C,0.599
14,A42U A45U C60U A65C,≤ 0.5
15,A45C G58A,0.977
16,A45C G58C,1.06
17,A43C G48C,0.933
18,G44C C61A C66U,0.824
19,A43G C46U,0.92
20,A45C U53A C60G,0.536
21,A45C G48A,0.828

row,Variant,yeast fitness
1,A45C A57C G58C,0.602
2,G44A A57G G58A,0.695
3,A45C A57U A65C,0.617
4,A42U G48A,0.895
5,G44A U54C G56C,≤ 0.5
6,A43U C60G,0.655
7,A45C A57C,0.573
8,A45C A57U,0.682
9,G44C G63C G68A,≤ 0.5
10,A45C C49U G56A,0.856
11,A43U C55U,0.768
12,A43U C55A,0.613
13,A43G C49U,0.9
14,G44U G52A C55G A69U,≤ 0.5
15,A43G C60U C62U A70C,≤ 0.5
16,A42U G63A G68C A69C,≤ 0.5
17,G44C G56C,0.58
18,A45C G52C,0.762
19,A43G G58U,0.707
20,A42U C61U,0.827
21,A43G C49U U54C,0.522

row,Variant,yeast fitness
1,A43U U59A,0.807
2,A43C G52A A70U,≤ 0.5
3,G44C C60A C66U,≤ 0.5
4,A45C G48A G67A,0.829
5,A43G A45C C46U,0.578
6,A43G U47A U53A,≤ 0.5
7,A45G A65G,1.04
8,A42U C55U,0.709
9,A42U G58A,0.939
10,A42U G58C,0.924
11,A45C C60A C66U,≤ 0.5
12,A43G U47A C49A,0.531
13,A42U C62U,0.991
14,A42U C62G,0.596
15,A42U G68A,0.927
16,A45C G67A,0.814
17,A42G U59A,0.939
18,A42G U59C,0.714
19,G44C A65G A70C,0.682
20,A43U G48A C61G,≤ 0.5
21,G44C G56A A57G,0.543

row,Variant,yeast fitness
1,A42G G67U,0.633
2,A43G C61A G67A,≤ 0.5
3,A45C G51A C55A,0.516
4,A43U U53C,0.854
5,A43U U53A,0.666
6,A43U G48A C62A C66G,0.533
7,A43U C46G U54A G63A,0.726
8,G44C A45U U53C,0.605
9,A45C U64G,0.654
10,G44C G67C,0.823
11,A42U A43G G48C U53A A65U A70C,≤ 0.5
12,A43C G63A,0.929
13,A43C G63C,0.692
14,A42U A43C C49G A65C,≤ 0.5
15,A43G G56C A69U,0.683
16,A45C A70C,1.05
17,A43G G51C U54A A57C,≤ 0.5
18,G44C G50A A69U,0.63
19,A43U G51A C55U,≤ 0.5
20,A42G U59C C61U,0.502
21,A45C G50A A65U,0.643
